From ChEMBL document CHEMBL4725330, “The design, synthesis and evaluation of 2-aminobenzoxazole analogues as potent and orally efficacious ChemR23 inhibitors” (Bioorg Med Chem, 2020) come the findings set out here.

SMILES strings stand for the structures. pIC50: −log10 of the molar value.

For series [1], the target named is T1, Chemerin-like receptor 1 (Homo sapiens, UniProt Q99788).
T1 sequence (Q99788 whole entry): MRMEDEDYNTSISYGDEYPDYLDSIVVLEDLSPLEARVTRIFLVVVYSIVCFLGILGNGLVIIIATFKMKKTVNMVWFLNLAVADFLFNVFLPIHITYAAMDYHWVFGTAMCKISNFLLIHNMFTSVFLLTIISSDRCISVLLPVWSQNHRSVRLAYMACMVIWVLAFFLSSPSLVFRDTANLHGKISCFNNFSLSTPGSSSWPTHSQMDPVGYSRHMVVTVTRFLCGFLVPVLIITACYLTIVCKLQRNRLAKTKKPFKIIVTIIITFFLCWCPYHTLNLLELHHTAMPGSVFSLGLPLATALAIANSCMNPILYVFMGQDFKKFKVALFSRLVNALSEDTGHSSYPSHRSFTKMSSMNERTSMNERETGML
Briefly: Inhibition of chemR23 in human CAL1 cells assessed as inhibition of chemerin-induced intracellular calcium ion concentration preincubated for 45 mins followed by human chemerin addition by FDSS6000 analysis. The format is functional, cell-based.

The nature of series [2]: Ratio of fraction unbound in cynomolgus monkey plasma at 10 mg/kg to IC50 of inhibition of chemR23 in human CAL1 cells. The class given is organism-based. The following applies: in vivo.
Series [3] can be described thus: Cmax in cynomolgus monkey at 1 mg/kg, po administered as cassette dose by LC-MS/MS analysis. The following applies: in vivo. The arrangement: route oral, dose 1 mg/kg. The class given is ADME, organism-based, Macaca fascicularis. The gist of the method:
(§1)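 Cassette oral dosing, 1.0 mg/kg as a suspension in 0.5% methylcellulose, to fed cynomolgus monkeys. Plasma was obtained from blood, deproteinized with ice-cold acetonitrile containing internal standard, and measured by LC/MS/MS against a calibration curve using analyte/IS peak-area ratios. Values are means of three determinations.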

Series [4] can be described thus: Half-life in cynomolgus monkey at 1 mg/kg, po administered as cassette dose by LC-MS/MS analysis. The format is ADME, organism-based, Macaca fascicularis. As to conditions: in vivo. The gist of the method:
as §1

Series [5] is described as follows: AUC (0 to infinity) in cynomolgus monkey at 1 mg/kg, po administered as cassette dose by LC-MS/MS analysis. Also noted: time infinity, route oral, dose 1 mg/kg. As to conditions: in vivo. The format is ADME, organism-based, Macaca fascicularis. The gist of the method: as §1
Series [6] in a line: Fraction unbound in cynomolgus monkey plasma at 1 mg/kg, po administered as cassette dose incubated for 16 to 24 hrs by equilibrium dialysis based LC-MS analysis. The format is ADME, organism-based, Macaca fascicularis. As to conditions: in vivo, time 16-24 hrs. The gist of the method: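 Monkey plasma diluted with PBS and spiked with compound at 1 µM (final DMSO 0.05% v/v) was equilibrium-dialysed against PBS (membrane MWCO 12000–14000) for 16–24 h at 37 °C in a CO2 incubator. Both sides were deproteinized with acetonitrile containing IS and analysed by LC-MS/MS. Undiluted fu,p was calculated from the diluted value using the dilution factor.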

Series [7] in a line: Oral bioavailability in cynomolgus monkey at 1 mg/kg and 0.1 mg/kg, iv administered as cassette dose by LC-MS/MS analysis. The format is ADME, organism-based, Macaca fascicularis. As to conditions: in vivo. The essentials:
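Plasma was deproteinized with ice-cold acetonitrile containing internal standard and quantified by LC/MS/MS against a calibration curve from analyte/IS peak-area ratios. Values are means of three determinations.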

A short description of series [8]: Cmax in cynomolgus monkey at 10 mg/kg, po by LC-MS/MS analysis. The format is ADME, organism-based, Macaca fascicularis. The arrangement: route oral, dose 10 mg/kg. As to conditions: in vivo. The essentials: (§2)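 Single-compound oral dosing, 10 mg/kg as a suspension in 0.5% methylcellulose, to fed cynomolgus monkeys. Plasma was deproteinized with ice-cold acetonitrile plus internal standard and quantified by LC/MS/MS from analyte/IS peak-area ratios on a calibration curve. Values are means of three determinations.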

Series [9] in a line: Half-life in cynomolgus monkey at 10 mg/kg, po by LC-MS/MS analysis. The format is ADME, organism-based, Macaca fascicularis. As to conditions: in vivo. The gist of the method: as §2
Series [10] is described as follows: AUC (0 to infinity) in cynomolgus monkey at 10 mg/kg, po by LC-MS/MS analysis. The format is ADME, organism-based, Macaca fascicularis. As to conditions: in vivo. Also noted: time infinity, route oral, dose 10 mg/kg. The gist of the method:
as §2

Series [11] is described as follows: Drug concentration in cynomolgus monkey at 10 mg/kg, po by LC-MS/MS analysis measured upto 8 hrs. The class given is ADME, organism-based, Macaca fascicularis. The following applies: in vivo, read-out: Ct. The essentials:
as §2

A short description of series [12]: MRT in cynomolgus monkey at 10 mg/kg, po by LC-MS/MS. The format is ADME, organism-based, Macaca fascicularis. As to conditions: in vivo. The essentials: as §2
For series [13], the species on record is Macaca fascicularis. Kind of series: Induction of chemR23 internalization in whole blood of cynomolgus monkey assessed as internalization rate at 30 uM by flow cytometric analysis relative to control. The class given is tissue-based.
For series [14], the species on record is Macaca fascicularis. Briefly: Induction of chemR23 internalization in whole blood of cynomolgus monkey assessed as internalization rate at 100 uM by flow cytometric analysis relative to control. The class given is tissue-based.
Series [15] in a line: Induction of chemR23 internalization on pDCs of cynomolgus monkey assessed as internalization rate at 50 mg/kg, po measured after 4 hrs of administration by flow cytometric analysis relative to control. The format is functional, Macaca fascicularis. The essentials: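 Cynomolgus monkeys received 50 mg/kg orally as a suspension in 0.5% methylcellulose. Blood was drawn before dosing and at 2, 4 and 8 h. pDCs (HLA-DR+CD123+) were stained for ChemR23 and read by flow cytometry as GeoMFI. Internalization was expressed as expression at each time relative to pre-dose. Each animal was reported individually.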

The nature of series [16]: Plasma concentration in cynomolgus monkey at 50 mg/kg, po measured at 2 hrs of administration. The class given is ADME, organism-based, Macaca fascicularis. The essentials: (§3)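 Cynomolgus monkeys received 50 mg/kg orally as a suspension in 0.5% methylcellulose. Plasma concentrations were measured at 2, 4 and 8 h post-dose, and each animal was reported individually.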

Series [17] in a line: Plasma concentration in cynomolgus monkey at 50 mg/kg, po measured at 4 hrs of administration. The format is ADME, organism-based, Macaca fascicularis. The essentials:
as §3

Series [18] is described as follows: Plasma concentration in cynomolgus monkey at 50 mg/kg, po measured at 8 hrs of administration. The class given is ADME, organism-based, Macaca fascicularis. The gist of the method:
as §3

The nature of series [19]: Induction of chemR23 internalization on pDCs of cynomolgus monkey assessed as chemR23 expression relative to pre-dose at 50 mg/kg, po measured at 2 hrs of administration by flow cytometric analysis.
The nature of series [20]: Induction of chemR23 internalization on pDCs of cynomolgus monkey assessed as chemR23 expression relative to pre-dose at 50 mg/kg, po measured at 4 hrs of administration by flow cytometric analysis.
The nature of series [21]: Induction of chemR23 internalization on pDCs of cynomolgus monkey assessed as chemR23 expression relative to pre-dose at 50 mg/kg, po measured at 8 hrs of administration by flow cytometric analysis.

With `Cc1ccc(-c2nc(=O)o[nH]2)c(-c2ccc([C@@H](C)N(CC3CC3)c3nc4c(C(=O)O)cccc4o3)cc2)c1`, the pIC50 in series [1] was 8.49. Further, in [2], the Ratio amounted to 1. In addition, the Cmax turned out to be 1490 ng/mL in series [3] and 6950 ng/mL in series [8]. The values for the half-life in series [4] and in [9] were 2.8 h and 1 h, respectively. Also, the AUC(0-inf) in series [5] is 4830 ng·h/mL; in [10], 22200 ng·h/mL. The Fu in series [6] was 0.023 fraction (unitless). Besides, the bioavailability in series [7] is 58%. Besides, the concentration at 8 h in series [11] was 206 ng/mL; in series [18] it was 30.4 µM. In series [12], the MRT was determined as 2.9 h. Besides, the Activity in series [13] is 53%; in series [14] it was 82%; in series [15] it was 74%. The compound also came in with a concentration at 2 h in series [16] of 178 µM. The same compound came in with a concentration at 4 h in series [17] of 204 µM. Also, the ChemR23 expression in series [19] was 30%; in [20], 10%; in series [21], 44%.

With `CCCCN(c1nc2c(C(=O)O)cccc2o1)[C@H](C)c1ccc(-c2cc(Cl)ccc2-c2nc(=O)o[nH]2)cc1`, the pIC50 in series [1] was 8.92. For the same compound, the Ratio in series [2] worked out at 0.5. Besides, the Cmax amounted to 361 ng/mL in series [3] and 2110 ng/mL in [8]. Further, the half-life in series [4] and in series [9] was 2 h throughout. Besides, the AUC(0-inf) in series [5] was 1040 ng·h/mL; in series [10], 7090 ng·h/mL. Also, the Fu in series [6] is reported as 0.0135 fraction (unitless). Further, in series [7], the bioavailability was found to be 42%. This compound gave a mean residence time MRT in [12] of 4.1 h.
